≈ marks a conversion by molar mass, not a printed value.
Tests used:
Staphylococcus aureus [1] = assay: Synergistic antibacterial activity against multidrug-resistant Staphylococcus aureus isolate 256 assessed as fractional Inhibitory concentration index in presence of methicillin by broth microdilution assay; type: functional
Staphylococcus aureus [2] = assay: Synergistic antibacterial activity against multidrug-resistant Staphylococcus aureus isolate 2901 in presence of methicillin by broth microdilution assay; type: functional
Method in brief: (§1)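 CLSI broth microdilution on clinical MRSA isolates. MICs were measured for the β-lactam alone, the test agent alone and the two combined. Compounds were dissolved in DMSO, and growth inhibition was scored by eye. FIC index is the sum, over both agents, of MIC in combination divided by MIC alone. An FIC index ≤0.5 was taken as synergy.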

Staphylococcus aureus [3] = assay: Synergistic antibacterial activity against multidrug-resistant Staphylococcus aureus isolate 3267 assessed as fractional Inhibitory concentration index in presence of amoxicillin by broth microdilution assay; type: functional
Escherichia coli = assay: Antibacterial activity against Escherichia coli ATCC 25922 by broth microdilution assay; type: functional
Method in brief: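 Broth microdilution per CLSI guidelines; compounds dissolved in DMSO; single agents tested; growth inhibition read by eye; run in duplicate (table footnote states at least triplicates).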

Staphylococcus aureus [4] = assay: Synergistic antibacterial activity against multidrug-resistant Staphylococcus aureus isolate 254 assessed as fractional Inhibitory concentration index in presence of meropenem by broth microdilution assay; type: functional
Staphylococcus aureus [5] = assay: Synergistic antibacterial activity against multidrug-resistant Staphylococcus aureus isolate 417 assessed as fractional Inhibitory concentration index in presence of cefuroxime by broth microdilution assay; type: functional
Staphylococcus aureus [6] = assay: Synergistic antibacterial activity against multidrug-resistant Staphylococcus aureus isolate 1717 assessed as fractional Inhibitory concentration index in presence of cloxacillin by broth microdilution assay; type: functional
Method in brief: (§2)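 CLSI broth microdilution run on clinical MRSA isolates with each β-lactam alone, the test agent alone, and the two combined; agents dissolved in DMSO. Growth inhibition was read by eye. FIC index = FIC(compound) + FIC(β-lactam), where each FIC is the MIC in combination divided by the MIC alone. An index ≤0.5 was taken as synergy.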

Staphylococcus aureus [7] = assay: Synergistic antibacterial activity against multidrug-resistant Staphylococcus aureus isolate 417 in presence of cloxacillin by broth microdilution assay; type: functional
Staphylococcus aureus [8] = assay: Synergistic antibacterial activity against multidrug-resistant Staphylococcus aureus isolate 2516 in presence of methicillin by broth microdilution assay; type: functional; method in brief: as §1
Staphylococcus aureus [9] = assay: Synergistic antibacterial activity against multidrug-resistant Staphylococcus aureus isolate 85 assessed as fractional Inhibitory concentration index in presence of amoxicillin by broth microdilution assay; type: functional
[10] = Half life in Sprague-Dawley rat at 1 mg/kg, iv by UPLC-MS/MS analysis; type: ADME, organism-based; conditions: in vivo
Method in brief: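 Male Sprague–Dawley rats (250-280 g) dosed IV at 1 mg/kg or by oral feeding at 50 mg/kg. Jugular blood taken from 5 to 420 min (IV) or 2 to 600 min (oral). Plasma proteins precipitated with methanol, then analysed by UPLC-MS/MS with positive ESI. Parameters from non-compartmental analysis.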

Staphylococcus aureus [11] = assay: Synergistic antibacterial activity against multidrug-resistant Staphylococcus aureus isolate 3411 in presence of meropenem by broth microdilution assay; type: functional
Staphylococcus aureus [12] = assay: Synergistic antibacterial activity against multidrug-resistant Staphylococcus aureus isolate 757 assessed as fractional Inhibitory concentration index in presence of methicillin by broth microdilution assay; type: functional
Staphylococcus aureus [13] = assay: Synergistic antibacterial activity against multidrug-resistant Staphylococcus aureus isolate 1136 in presence of amoxicillin by broth microdilution assay; type: functional
Method in brief: (§3)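 Broth microdilution MIC per CLSI guidelines against clinical MRSA isolates, for β-lactams and test compound alone and in combination. Compounds were dissolved in DMSO. Growth was read by eye, in duplicate. FIC index = FIC(compound) + FIC(drug); synergy defined as FIC index ≤0.5.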

Staphylococcus aureus [14] = assay: Synergistic antibacterial activity against multidrug-resistant Staphylococcus aureus isolate 1749 in presence of cefuroxime by broth microdilution assay; type: functional
Method in brief: (§4)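 Clinical MRSA isolate panel; compound and β-lactam tested alone and in combination by CLSI broth microdilution, compounds dissolved in DMSO, growth inhibition scored by eye, run in duplicate. FIC index = FIC(compound) + FIC(drug), each the MIC in combination divided by the MIC alone; an index ≤ 0.5 was called synergy.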

Staphylococcus aureus [15] = assay: Synergistic antibacterial activity against multidrug-resistant Staphylococcus aureus isolate 774 in presence of methicillin by broth microdilution assay; type: functional
Staphylococcus aureus [16] = assay: Synergistic antibacterial activity against multidrug-resistant Staphylococcus aureus isolate 2728 in presence of methicillin by broth microdilution assay; type: functional; method in brief: as §1
Staphylococcus aureus [17] = assay: Synergistic antibacterial activity against multidrug-resistant Staphylococcus aureus isolate 3332 assessed as fractional Inhibitory concentration index in presence of amoxicillin by broth microdilution assay; type: functional
Staphylococcus aureus [18] = assay: Synergistic antibacterial activity against multidrug-resistant Staphylococcus aureus isolate 417 in presence of methicillin by broth microdilution assay; type: functional
Staphylococcus aureus [19] = assay: Synergistic antibacterial activity against multidrug-resistant Staphylococcus aureus isolate 757 assessed as fractional Inhibitory concentration index in presence of cefuroxime by broth microdilution assay; type: functional
Staphylococcus aureus [20] = assay: Synergistic antibacterial activity against multidrug-resistant Staphylococcus aureus isolate 254 in presence of methicillin by broth microdilution assay; type: functional; method in brief: as §1
Staphylococcus aureus [21] = assay: Synergistic antibacterial activity against multidrug-resistant Staphylococcus aureus isolate 231 in presence of cefuroxime by broth microdilution assay; type: functional; method in brief: as §4
Staphylococcus aureus [22] = assay: Synergistic antibacterial activity against multidrug-resistant Staphylococcus aureus isolate 3267 in presence of meropenem by broth microdilution assay; type: functional; method in brief: as §1
Staphylococcus aureus [23] = assay: Synergistic antibacterial activity against multidrug-resistant Staphylococcus aureus isolate 3267 in presence of methicillin by broth microdilution assay; type: functional; method in brief: as §1
Staphylococcus aureus [24] = assay: Synergistic antibacterial activity against multidrug-resistant Staphylococcus aureus isolate 254 in presence of cefuroxime by broth microdilution assay; type: functional; method in brief: as §1
Staphylococcus aureus [25] = assay: Synergistic antibacterial activity against multidrug-resistant Staphylococcus aureus isolate 1717 assessed as fractional Inhibitory concentration index in presence of methicillin by broth microdilution assay; type: functional; method in brief: as §2
Staphylococcus aureus [26] = assay: Antibacterial activity against multidrug-resistant Staphylococcus aureus isolate 254 by broth microdilution assay; type: functional; method in brief: as §3
Staphylococcus aureus [27] = assay: Synergistic antibacterial activity against multidrug-resistant Staphylococcus aureus isolate 1749 assessed as fractional Inhibitory concentration index in presence of cefuroxime by broth microdilution assay; type: functional; method in brief: as §2
Staphylococcus aureus [28] = assay: Synergistic antibacterial activity against multidrug-resistant Staphylococcus aureus isolate 757 assessed as fractional Inhibitory concentration index in presence of amoxicillin by broth microdilution assay; type: functional
Staphylococcus aureus [29] = assay: Synergistic antibacterial activity against multidrug-resistant Staphylococcus aureus isolate 231 in presence of methicillin by broth microdilution assay; type: functional; method in brief: as §4
[30] = Selective index, ratio of IC50 for mouse L929 cells to MIC for Staphylococcus aureus ATCC 29213
Method in brief: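 Selectivity index calculated as L929 IC50 (μM) divided by S. aureus MIC (μM).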

Staphylococcus aureus [31] = assay: Synergistic antibacterial activity against multidrug-resistant Staphylococcus aureus isolate 2728 in presence of meropenem by broth microdilution assay; type: functional; method in brief: as §1
Staphylococcus aureus [32] = assay: Synergistic antibacterial activity against multidrug-resistant Staphylococcus aureus isolate 757 in presence of meropenem by broth microdilution assay; type: functional
Staphylococcus aureus [33] = assay: Synergistic antibacterial activity against multidrug-resistant Staphylococcus aureus isolate 2895 in presence of cefuroxime by broth microdilution assay; type: functional; method in brief: as §1
Staphylococcus aureus [34] = assay: Synergistic antibacterial activity against multidrug-resistant Staphylococcus aureus isolate 2919 in presence of cloxacillin by broth microdilution assay; type: functional; method in brief: as §1

**Q.** What does the source list for `CCCCCCCCCNc1ccc(F)c(C(N)=O)c1F`?
**A.** fractional inhibitory concentration index (FICI) (Staphylococcus aureus [1]): 0; MIC (Staphylococcus aureus [2]): 2 µg/mL; fractional inhibitory concentration index (FICI) (Staphylococcus aureus [3]): 0.3; MIC (Escherichia coli): > 64 µg/mL; fractional inhibitory concentration index (FICI) (Staphylococcus aureus [4]): 1.5; fractional inhibitory concentration index (FICI) (Staphylococcus aureus [5]): 0.1; fractional inhibitory concentration index (FICI) (Staphylococcus aureus [6]): 2.5; MIC (Staphylococcus aureus [7]): 2 µg/mL; MIC (Staphylococcus aureus [8]): 4 µg/mL; fractional inhibitory concentration index (FICI) (Staphylococcus aureus [9]): 0; half-life [10]: 330 min; MIC (Staphylococcus aureus [11]): 4 µg/mL; fractional inhibitory concentration index (FICI) (Staphylococcus aureus [12]): 0.1; MIC (Staphylococcus aureus [13]): 16 µg/mL; MIC (Staphylococcus aureus [14]): 2 µg/mL; MIC (Staphylococcus aureus [15]): 4 µg/mL; MIC (Staphylococcus aureus [16]): 4 µg/mL; fractional inhibitory concentration index (FICI) (Staphylococcus aureus [17]): 0.6; MIC (Staphylococcus aureus [18]): 2 µg/mL; fractional inhibitory concentration index (FICI) (Staphylococcus aureus [19]): 0.1; MIC (Staphylococcus aureus [20]): 4 µg/mL; MIC (Staphylococcus aureus [21]): 4 µg/mL; MIC (Staphylococcus aureus [22]): 8 µg/mL; MIC (Staphylococcus aureus [23]): 4 µg/mL; MIC (Staphylococcus aureus [24]): 4 µg/mL; fractional inhibitory concentration index (FICI) (Staphylococcus aureus [25]): 1.1; MIC (Staphylococcus aureus [26]): 16 µg/mL (≈ 53.6 µM); fractional inhibitory concentration index (FICI) (Staphylococcus aureus [27]): 1.1; fractional inhibitory concentration index (FICI) (Staphylococcus aureus [28]): 0.3; MIC (Staphylococcus aureus [29]): 4 µg/mL; Selectivity Index [30]: >32; MIC (Staphylococcus aureus [31]): 4 µg/mL; MIC (Staphylococcus aureus [32]): 16 µg/mL; MIC (Staphylococcus aureus [33]): 4 µg/mL; MIC (Staphylococcus aureus [34]): 1 µg/mL
